Converted amounts (≈) assume the structure as drawn. Residues, ends and D or L forms follow the SMILES beside them. *: point of attachment. X1 = Cc1cc2nc(-c3ccc(O)c(C(=O)*)c3)[nH]c2cc1C
Tests used:
[1] = Growth inhibition of EAC cells at 500 ug/mL after 3 hrs; assay type: functional; conditions: Mus musculus, Ehrlich
In short: (§1)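 DLA and EAC cells passaged intraperitoneally in albino mice, harvested after 15–20 days and adjusted to 1 × 10⁶ cells/mL. Dilutions in Dulbecco's medium (500–31.25, some down to 3.91 µg/mL; 5-FU reference) mixed 1:1 with cells and held 3 h at 37 °C. Trypan blue exclusion gave % growth inhibition; CTC50 by graphical extrapolation.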

[2] = Growth inhibition of EAC cells after 3 hrs; assay type: functional; conditions: Mus musculus, Ehrlich; in short: as §1
[3] = Growth inhibition of EAC cells at 15.63 ug/mL after 3 hrs; assay type: functional; conditions: Mus musculus, Ehrlich; in short: as §1
[4] = Growth inhibition of EAC cells at 7.81 ug/mL after 3 hrs; assay type: functional; conditions: Mus musculus, Ehrlich; in short: as §1
[5] = Growth inhibition of DLA cells at 3.91 ug/mL after 3 hrs; assay type: functional; conditions: Mus musculus; in short: as §1
[6] = Growth inhibition of EAC cells at 250 ug/mL after 3 hrs; assay type: functional; conditions: Mus musculus, Ehrlich; in short: as §1
[7] = Growth inhibition of DLA cells at 7.81 ug/mL after 3 hrs; assay type: functional; conditions: Mus musculus; in short: as §1
[8] = Growth inhibition of DLA cells at 62.5 ug/mL after 3 hrs; assay type: functional; conditions: Mus musculus; in short: as §1
[9] = Growth inhibition of EAC cells at 3.91 ug/mL after 3 hrs; assay type: functional; conditions: Mus musculus, Ehrlich; in short: as §1
[10] = Growth inhibition of DLA cells after 3 hrs; assay type: functional; conditions: Mus musculus; in short: as §1
[11] = Growth inhibition of DLA cells at 15.63 ug/mL after 3 hrs; assay type: functional; conditions: Mus musculus; in short: as §1
[12] = Growth inhibition of DLA cells at 31.25 ug/mL after 3 hrs; assay type: functional; conditions: Mus musculus; in short: as §1
Bacillus subtilis [13] = assay: Antibacterial activity against Bacillus subtilis NCIM 2063 after 18 hrs by tube dilution method; assay type: functional; conditions: NCIM 2063, 18 h
In short: (§2)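 Tube dilution MIC. Stock diluted in sterile broth to seven concentrations from 200 to 3.1 […]. Each tube inoculated with one loopful of test bacterium and incubated 18 h at 37 °C. MIC read from presence or absence of growth.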

Pseudomonas aeruginosa [14] = assay: Antibacterial activity against Pseudomonas aeruginosa NCIM 2034 after 18 hrs by disc diffusion method; assay type: functional
In short: (§3)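 Modified Kirby-Bauer disc diffusion. Plates inoculated with spore suspension (about 6 × 10⁴ spores mL^-1). Sterile 6 mm paper discs carried test samples at 10 mg mL^-1; ciprofloxacin disc as reference, DMF disc as negative control. Plates held 18 h at 37 °C. Inhibition zone diameters (mm) averaged over triplicate sets.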

[15] = Anthelmintic activity against Megascoplex konkanensis ICARBC 211 assessed as mean death time; assay type: functional
In short: (§4)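 Earthworms exposed to test suspensions at 2 mg mL^-1 (0.2% w/v), made by triturating compound with Tween 80 (0.5%) and distilled water, then mechanically stirred 30 min. Mebendazole suspension prepared alike as reference. Paralysis and death times recorded; death confirmed by no movement in 50 °C water. Means from triplicate sets.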

Aspergillus niger = assay: Antifungal activity against Aspergillus niger MUCC 177 after 48 hrs by disc diffusion method; assay type: functional
In short: (§5)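 Agar well diffusion on plates inoculated with spore suspension in normal saline from cultures on Sabouraud's broth. Wells punched and loaded with test samples or griseofulvin at 10 mg mL^-1, with DMSO as negative control. Incubated 48 h at 37 °C.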

Bacillus subtilis [16] = assay: Antibacterial activity against Bacillus subtilis NCIM 2063 after 18 hrs by disc diffusion method; assay type: functional; in short: as §3
Microsporum audouinii [17] = assay: Antifungal activity against Microsporum audouinii MUCC 545 after 48 hrs by disc diffusion method; assay type: functional; in short: as §5
Pseudomonas aeruginosa [18] = assay: Antibacterial activity against Pseudomonas aeruginosa NCIM 2034 after 18 hrs by tube dilution method; assay type: functional; conditions: NCIM 2034, 18 h; in short: as §2
Staphylococcus aureus [19] = assay: Antibacterial activity against Staphylococcus aureus NCIM 2079 after 18 hrs by tube dilution method; assay type: functional; conditions: NCIM 2079, 18 h; in short: as §2
Candida albicans [20] = assay: Antifungal activity against Candida albicans MUCC 29 after 48 hrs by tube dilution method; assay type: functional
In short: (§6)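 Tube dilution MIC as for bacteria (seven concentrations, 200–3.1 […]), with DMSO in place of DMF. Tubes inoculated with fungal culture and incubated 48 h at 37 °C. MIC read from presence or absence of growth.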

Escherichia coli [21] = assay: Antibacterial activity against Escherichia coli NCIM 2065 after 18 hrs by tube dilution method; assay type: functional; conditions: NCIM 2065, 18 h
Trichophyton benhamiae [22] = assay: Antifungal activity against Trichophyton mentagrophytes MUCC 665 after 48 hrs by disc diffusion method; assay type: functional, Arthroderma benhamiae; in short: as §5
Staphylococcus aureus [23] = assay: Antibacterial activity against Staphylococcus aureus NCIM 2079 after 18 hrs by disc diffusion method; assay type: functional; in short: as §3
Pontoscolex corethrurus [24] = assay: Anthelmintic activity against Pontoscolex corethrurus ICARBC 408 assessed as mean death time; assay type: functional
In short: (§7)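 Earthworms exposed to test suspensions at 2 mg mL−1, prepared by triturating compound with Tween 80 (0.5%) and distilled water, stirring 30 min, then diluting to 0.2% w/v. Mebendazole suspension was made the same way. Death was confirmed by moving worms into 50 °C warm water and looking for movement. Mean death time (min) taken from triplicate sets.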

[25] = Growth inhibition of EAC cells at 31.25 ug/mL after 3 hrs; assay type: functional; conditions: Mus musculus, Ehrlich; in short: as §1
Trichophyton benhamiae [26] = assay: Antifungal activity against Trichophyton mentagrophytes MUCC 665 after 48 hrs by tube dilution method; assay type: functional, Arthroderma benhamiae; in short: as §6
Candida albicans [27] = assay: Antifungal activity against Candida albicans MUCC 29 after 48 hrs by disc diffusion method; assay type: functional; in short: as §5
Eudrilus [28] = assay: Anthelmintic activity against Eudrilus sp. assessed as mean death time; assay type: functional; in short: as §7
[29] = Anthelmintic activity against Megascoplex konkanensis ICARBC 211 assessed as mean paralyzing time; assay type: functional; in short: as §4
Pontoscolex corethrurus [30] = assay: Anthelmintic activity against Pontoscolex corethrurus ICARBC 408 assessed as mean paralyzing time; assay type: functional; in short: as §4
[31] = Growth inhibition of EAC cells at 62.5 ug/mL after 3 hrs; assay type: functional; conditions: Mus musculus, Ehrlich; in short: as §1
Microsporum audouinii [32] = assay: Antifungal activity against Microsporum audouinii MUCC 545 after 48 hrs by tube dilution method; assay type: functional; in short: as §6
Eudrilus [33] = assay: Anthelmintic activity against Eudrilus sp. assessed as mean paralyzing time; assay type: functional; in short: as §4
Escherichia coli [34] = assay: Antibacterial activity against Escherichia coli NCIM 2065 after 18 hrs by disc diffusion method; assay type: functional; in short: as §3

| SMILES | CC50 [2] [µM] | inhibition at 15.63 µg/mL [3] [%] | inhibition at 7.81 µg/mL [4] [%] | inhibition at 3.91 µg/mL [5] [%] | inhibition at 7.81 µg/mL [7] [%] | inhibition at 62.5 µg/mL [8] [%] | inhibition at 3.91 µg/mL [9] [%] | CC50 [10] [µM] | inhibition at 15.63 µg/mL [11] [%] | inhibition at 31.25 µg/mL [12] [%] | MIC (Bacillus subtilis [13]) [µg/mL] | inhibition zone (IZ) (Pseudomonas aeruginosa [14]) [mm] | TIME [15] [h] | inhibition zone (IZ) (Aspergillus niger) [mm] | inhibition zone (IZ) (Bacillus subtilis [16]) [mm] | inhibition zone (IZ) (Microsporum audouinii [17]) [mm] | MIC (Pseudomonas aeruginosa [18]) [µg/mL] | MIC (Staphylococcus aureus [19]) [µg/mL] | MIC (Candida albicans [20]) [µg/mL] | MIC (Escherichia coli [21]) [µg/mL] | also measured |
| --- | --- | --- | --- | --- | --- | --- | --- | --- | --- | --- | --- | --- | --- | --- | --- | --- | --- | --- | --- | --- | --- |
| O=c1[nH]cc(F)c(=O)[nH]1 [FLUOROURACIL] | 90.5 | 60.7 | 32.1 | 42.1 | 65.8 | 100 | 17.9 | 37.4 | 73.7 | 100 | – | – | – | – | – | – | – | – | – | – | inhibition at 500 µg/mL [1]: 100%; inhibition at 250 µg/mL [6]: 100% |
| COC(=O)[C@H](Cc1cnc[nH]1)NC(=O)CNC(=O)[C@H](Cc1c[nH]c2ccccc12)NC(=O)CNC(=O)c1cc(-c2nc3cc(C)c(C)cc3[nH]2)ccc1O (X1-GWGH-OMe) | 18.9 | 53.6 | 35.7 | 26.3 | 44.7 | 100 | 7.14 | 15.3 | 55.3 | 86.8 | 6 (≈ 8.18 µM) | 23 | 0.291 | 15 | 12 | 10 | 6 (≈ 8.18 µM) | 12.5 (≈ 17 µM) | 6 (≈ 8.18 µM) | 12.5 (≈ 17 µM) | inhibition zone (IZ) (Trichophyton benhamiae [22]): 15 mm; inhibition zone (IZ) (Staphylococcus aureus [23]): 9 mm; Time (Pontoscolex corethrurus [24]): 26.21 min; inhibition at 31.25 µg/mL [25]: 71.4%; MIC (Trichophyton benhamiae [26]): 6 µg/mL (≈ 8.18 µM); inhibition zone (IZ) (Candida albicans [27]): 17 mm; Time (Eudrilus [28]): 20.94 min; TIME [29]: 0.157 h; Time (Pontoscolex corethrurus [30]): 14.34 min; inhibition at 62.5 µg/mL [31]: 100%; MIC (Microsporum audouinii [32]): 6 µg/mL (≈ 8.18 µM); Time (Eudrilus [33]): 11.06 min; inhibition zone (IZ) (Escherichia coli [34]): 17 mm |
| Cc1cc2nc(-c3ccc(O)c(C(=O)NCC(=O)N[C@@H](Cc4c[nH]c5ccccc45)C(=O)NCC(=O)N[C@@H](Cc4cnc[nH]4)C(=O)O)c3)[nH]c2cc1C (X1-GWGH-OH) | 12 | 75 | 46.4 | 44.7 | 60.5 | 100 | 10.7 | 6.15 | 81.6 | 100 | 6 (≈ 8.34 µM) | 24 | 0.289 | 16 | 14 | 11 | 6 (≈ 8.34 µM) | 12.5 (≈ 17.4 µM) | 6 (≈ 8.34 µM) | 12.5 (≈ 17.4 µM) | inhibition zone (IZ) (Trichophyton benhamiae [22]): 16 mm; inhibition zone (IZ) (Staphylococcus aureus [23]): 10 mm; Time (Pontoscolex corethrurus [24]): 24.52 min; inhibition at 31.25 µg/mL [25]: 92.8%; MIC (Trichophyton benhamiae [26]): 6 µg/mL (≈ 8.34 µM); inhibition zone (IZ) (Candida albicans [27]): 20 mm; Time (Eudrilus [28]): 19.83 min; TIME [29]: 0.155 h; Time (Pontoscolex corethrurus [30]): 12.22 min; inhibition at 62.5 µg/mL [31]: 100%; MIC (Microsporum audouinii [32]): 6 µg/mL (≈ 8.34 µM); Time (Eudrilus [33]): 10.89 min; inhibition zone (IZ) (Escherichia coli [34]): 18 mm |
